Screening data as filed in PubChem BioAssay.
mIAP act: mouse IAP activation. muIAP, CDP-Star luminescence, 30 min; hits give high values; 1 = vehicle-only enzyme signal, 0 = enzyme-free wells. activation factor at 10 µM. hit rate 0.24% among 330,000. AID 2805;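 active = activation factor of at least 2 at 20 µM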
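System: mouse IAP enzyme. Reagent: CDP-Star chemiluminescent phosphatase substrate. Benchmarks: DMSO wells, no-enzyme wells. Times: 30 min enzyme-substrate-compound incubation at room temperature. Detection: luminescence from enzymatic CDP-Star hydrolysis. Doses: test compounds delivered from DMSO solution.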
hIAP inh: human IAP inhibition; P09923; purified IAP, CDP-Star luminescence, 30 min; inhibition, % at 10 µM; hit rate 0.12% among 330,000;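 active = inhibition reaching a set limit with compound at 10 µM in the primary screen, cut at about 35% in these data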;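 note: plate controls were DMSO wells with enzyme for no effect and no-enzyme buffer wells for full effect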
Target sequence (P09923 whole entry, looked up): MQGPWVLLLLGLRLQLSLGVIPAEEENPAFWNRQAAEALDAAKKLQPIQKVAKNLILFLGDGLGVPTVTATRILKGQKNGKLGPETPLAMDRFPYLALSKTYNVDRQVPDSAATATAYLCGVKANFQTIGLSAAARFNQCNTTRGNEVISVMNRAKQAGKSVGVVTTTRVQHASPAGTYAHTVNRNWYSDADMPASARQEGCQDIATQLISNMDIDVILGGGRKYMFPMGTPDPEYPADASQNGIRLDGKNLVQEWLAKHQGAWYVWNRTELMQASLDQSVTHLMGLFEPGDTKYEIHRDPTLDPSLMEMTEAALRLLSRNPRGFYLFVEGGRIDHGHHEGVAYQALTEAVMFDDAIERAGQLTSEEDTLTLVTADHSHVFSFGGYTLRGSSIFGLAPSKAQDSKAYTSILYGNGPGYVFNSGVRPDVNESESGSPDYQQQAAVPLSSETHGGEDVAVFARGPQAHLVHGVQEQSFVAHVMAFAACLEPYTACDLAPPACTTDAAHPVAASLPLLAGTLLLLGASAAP
hIAP activ: human IAP activation. hit rate 0.16% among 330,000. purified human IAP, CDP-Star luminescence, 30 min; hits give high values; 1 = vehicle-only enzyme, 0 = enzyme-free background. activation factor at 10 µM. AID 2524;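 active = activation factor of the enzyme at least 2-fold when tested at 20 µM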
bIAP activator: increases bovine intestinal alkaline phosphatase activity | purified bovine IAP, CDP-star luminescence, 30 min; hits give high values; fold of DMSO-control signal, blank-subtracted | activation factor at 20 µM | hit rate 0.17% among 200,000;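 active = activation factor of 2 or more at 20 µM, a signal rise over negative controls twice the positive control's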
bIAP inh: blocks bovine intestinal alkaline phosphatase activity | purified bovine IAP, CDP-star luminescence, 30 min | inhibition, % at 20 µM | 190,000 tested, under 10 active | AID 1019;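 active = over 50% inhibition of intestinal alkaline phosphatase at 20 µM in the single-dose screen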
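Assay system – bovine IAP enzyme · Quantity – bovine IAP at 1/65,000,000 final dilution · Detection – CDP-star luminescence signal · Times – 30 min reaction at room temperature · Also added – CDP-star substrate at 30 µM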
mIAP block: mouse IAP inhibition; AID 2806; inhibition, % at 10 µM; hit rate 0.2% among 330,000; purified mouse IAP, CDP-Star luminescence, 30 min;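 active = inhibition of at least 40% at 10 µM in the primary screen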;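 note: plate controls were DMSO with enzyme for no effect and no enzyme wells for full effect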
mIAP inh confirm: mouse IAP inhibition confirmation | purified mouse IAP, CDP-Star luminescence, 30 min | hit rate 4.7% among 11,000 | shares compounds with mIAP block | inhibition, % at 10 µM;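 active = inhibition of at least 40% at 10 µM in either of the two replicates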;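 note: plate controls were DMSO wells with enzyme for no effect and buffer wells lacking enzyme for full effect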
* marks the source's active call; other numbers are inactive results; x = no result shown. Hits are enriched below; roughly 0.72% of the tested compounds scored in any of these assays.

SMILES	mIAP act	hIAP inh	hIAP activ	bIAP activator	bIAP inh	mIAP block	mIAP inh confirm
Cc1cc(O)c(-c2cc(C(=O)NCc3ccc4c(c3)OCO4)[nH]n2)cc1C	1.3	14	0.86	1.6	-56	-29	x
Nc1c(N2CCOCC2)cc(Cl)c2nonc12	0.86	23	0.77	0.7	31	14	x
CCC(C)NC(=O)c1ccc(Cl)c(S(=O)(=O)Nc2ccccc2N2CCOCC2)c1 (stereo unspecified)	1	3	0.97	x	x	0	x
C=CCn1c(SCC(=O)c2ccc(O)c(O)c2)nnc1-c1cccc(OC)c1	0.59	9	0.91	x	x	41*	46*
COc1ccc(C(=O)OCC(=O)NC2CCCCCC2)cc1OC	0.42	-27	1.3	x	x	58*	71*
CC(=O)NN1C(=O)/C(=C\c2ccc(Br)o2)SC1=S	0.4	3	0.97	0.9	8	60*	74*
O=C(NCC1CCN(Cc2ccccc2F)CC1)Nc1cccc(Br)c1	3.3*	-39	1.4	x	x	-226	-105
COc1ccccc1CNC(=O)C1(NC(=O)Nc2ccc(C)cc2)CCCCC1	5.9*	-183	2.8*	4.9*	-386	-490	-244
CCC1=NN2C(=N)/C(=C\c3ccc(SCc4ccco4)o3)C(=O)N=C2S1	0.26	17	0.83	0.9	13	74*	72*
Cc1cc(C)cc(NC(=O)NCc2c(-c3ccccc3)noc2C)c1	4.7*	-4	1	x	x	-370	-173
O=C(O)c1csc(N/N=C/c2ccc(Br)cc2)n1	x	x	x	1.6	-55	x	x
CCOC(=O)Cc1nc2nc(C)cc(C)n2n1	0.94	-4	1	1.1	-8	6	x
CCOC(=O)c1cc(CC)sc1/N=C/C1=C(O)CC(C)(C)CC1=O	1	1	0.99	1.2	-23	-1	x
O=C(NNC(=O)c1cc2cc(Br)ccc2oc1=O)c1ccc(O)cc1O	0.23	-5	1.1	0.7	31	77*	82*
COC(=O)c1ccc(NS(=O)(=O)c2ccc3[nH]c(=O)oc3c2)cc1	0.3	-11	1.1	x	x	70*	74*
CCc1ccc(C2C(C#N)=C(N)SC(N)=C2C#N)s1	0.77	1	0.99	0.9	9	23	x
COc1ccc(NS(=O)(=O)c2c(C)cc(C)cc2C)cn1	0.96	-4	1	x	x	4	x
CCN(CC)c1ccc(S(=O)(=O)N2CCOCC2)cc1NC(=O)Nc1ccccc1	4.7*	-5	1	x	x	-366	-153
O=S(=O)(c1cc(O)ccc1O)c1cccc2c(S(=O)(=O)c3cc(O)ccc3O)cccc12	0.35	12	0.88	x	x	65*	58*
Cc1ccc(N2CC(C(=O)Nc3nnc(SCCN4CCOCC4)s3)CC2=O)cc1 (stereo unspecified)	0.99	-13	1.1	x	x	1	x
C/C(=N\Nc1cc(C)nc(NCc2ccccc2)n1)c1ccc([N+](=O)[O-])cc1	0.92	4	0.96	x	x	8	x
Cc1onc(-c2ccccc2)c1C(=O)OCC(=O)N(C)c1ccccc1	0.94	4	0.96	x	x	6	x
C=C(C)c1cccc(C(C)(C)NC(=O)Nc2ccc(C(N)=O)cc2)c1	2.2*	-15	1.1	1.3	-28	-123	-118
O=C(NN1C(=O)/C(=C/C=C/c2ccco2)SC1=S)c1ccccc1O	0.13	-54	1.5	x	x	87*	93*
Cc1sc2nc(SCC(=O)Nc3cccc(S(N)(=O)=O)c3)[nH]c(=O)c2c1C	0.49	3	0.97	x	x	51*	62*
SMILES	mIAP act	hIAP inh	hIAP activ	bIAP activator	bIAP inh	mIAP block	mIAP inh confirm
S=C(NCc1ccco1)N1CCN(C/C=C/c2ccccc2)CC1	0.97	2	0.98	1	-3	3	x
O=C(O)CC(C(=O)O)N1C(=O)/C(=C/c2ccc(-c3nc4ccccc4s3)o2)SC1=S (stereo unspecified)	0.37	6	0.94	0.6	40	63*	62*
Cc1ccc(NC(=O)NC2(C(=O)NCc3ccccc3)CCCCC2)cc1	2.7*	20	0.81	0.9	8	-175	-131
CC(O)c1cccc(NC(=O)Nc2cccc(NC(=O)Nc3cccc(C(C)O)c3)c2)c1 (stereo unspecified)	2.5*	-19	1.2	x	x	-152	-89
Cc1c(Cl)cccc1NC(=O)CCC(=O)NNC(=O)c1ccccc1Cl	0.75	7	0.93	1.1	-11	25	x
Cc1cc(Cn2nc(-c3ccccc3)cc2C(=O)NCc2cccc(Br)c2)on1	4*	-10	1.1	x	x	-299	-230
S=c1[nH]nc(-c2ccc(Cl)cc2)n1/N=C/C=C/c1ccco1	0.44	-15	1.2	x	x	56*	58*
Cn1cc(C(=O)C(F)(F)F)c2ccccc21	0.95	-24	1.2	1	-3	5	x
CN1CCN(NC(=O)Nc2cc(Cl)cc(Cl)c2)CC1	2.4*	-21	1.2	x	x	-143	-120
CCOC(=O)C1=C(CN2CCN(C(=O)c3ccco3)CC2)NC(=O)NC1c1ccc(OC)cc1 (stereo unspecified)	0.93	-33	1.3	x	x	7	x
COc1cccc(-c2cccc(NC(=O)C3CCN(Cc4ccc(CO)o4)CC3)c2)c1	0.97	8	0.92	x	x	3	x
CC(NC(=O)Nc1ccc(Cl)c(Cl)c1)C(c1ccccc1)N1CCOCC1 (stereo unspecified)	4.3*	-22	1.2	1.1	-15	-330	-221
O=C(NNc1c2ccccc2nc2ccccc12)c1ccccc1O	0.83	12	0.88	1	-2	17	x
Cc1cccc(CN2CCC(C(=O)Nc3cccc(-c4cccc(F)c4)c3)CC2)n1	1.9	8	0.92	x	x	-88	x
CCn1c(CNc2nc3ccccc3n2C(C)C)nc2ccccc21	2*	-21	1.2	3.1*	-210	-100	-97
COc1ccc(NC(=O)N(C)C[C@H]2Oc3ccc(NC(=O)NC(C)C)cc3C(=O)N([C@H](C)CO)C[C@@H]2C)cc1	1.1	-19	1.2	x	x	-13	x
Cc1ccc(/C=C2/SC(=O)NC2=S)o1	0.55	-8	1.1	0.8	24	45*	63*
Cc1ccc(C(=O)Cn2c(=N)n(N)c3ccccc32)cc1	0.93	-11	1.1	x	x	7	x
O=C(N/N=C/c1ccc([N+](=O)[O-])o1)c1ccc2c(c1)OCO2	0.55	-8	1.1	x	x	45*	55*
NS(=O)(=O)c1ccc2c(c1)oc(=O)c1cc(S(N)(=O)=O)ccc12	0.52	3	0.97	0.9	9	48*	57*
Cc1ccc(C2C(C#N)=C(N)SC(N)=C2C#N)o1	0.56	7	0.93	0.9	6	44*	45*
C[C@H](CO)N1C[C@H](C)[C@@H](CN(C)S(=O)(=O)c2ccccc2)Oc2ccc(NC(=O)NC3CCCCC3)cc2C1=O	4*	2	0.98	x	x	-302	-179
O=C(Nc1cccc(F)c1)Nc1cccc(Cl)c1	3.6*	-14	1.1	x	x	-259	-111
